Among all 220,000 compounds or so, about 990 (0.45%) were called active.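 Rule for the calls: active = inhibition over about 50% at 20 µM in the single-dose screen (limit read from the data); inactive = the rest.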 The list comes from a sample in which actives are over-represented; it also holds similar structures and randomly drawn compounds.
target: Runt-related transcription factor 1 (Homo sapiens) + Core-binding factor subunit beta (Homo sapiens) (UniProt Q01196+Q13951); assay: inhibitors of RUNX1 Runt–CBFb binding, primary screen, biochemical, FRET, Cerulean-Runt, Venus-CBFb, uHTS (AID 1496); conditions: Cerulean-Runt/Venus-CBFb FRET ratio 530/480, 1 h; at 20 µM; active compounds read high;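 note: 0% = DMSO wells and 100% = excess unlabeled CBFb competitor control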
Sequence (Q01196 whole entry, looked up, the tested form may be a part): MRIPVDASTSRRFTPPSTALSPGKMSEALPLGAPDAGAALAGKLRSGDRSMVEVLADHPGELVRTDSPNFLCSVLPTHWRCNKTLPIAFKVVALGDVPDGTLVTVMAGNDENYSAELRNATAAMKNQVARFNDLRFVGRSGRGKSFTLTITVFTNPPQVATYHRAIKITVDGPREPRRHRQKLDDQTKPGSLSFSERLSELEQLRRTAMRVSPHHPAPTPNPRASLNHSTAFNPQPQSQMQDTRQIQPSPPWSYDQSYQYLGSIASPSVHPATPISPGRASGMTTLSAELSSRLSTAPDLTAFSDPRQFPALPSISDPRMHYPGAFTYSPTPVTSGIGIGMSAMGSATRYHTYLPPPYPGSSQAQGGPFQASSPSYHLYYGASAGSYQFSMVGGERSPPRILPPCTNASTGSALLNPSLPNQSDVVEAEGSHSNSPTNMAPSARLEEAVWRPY
Sequence (Q13951 whole entry, looked up, the tested form may be a part): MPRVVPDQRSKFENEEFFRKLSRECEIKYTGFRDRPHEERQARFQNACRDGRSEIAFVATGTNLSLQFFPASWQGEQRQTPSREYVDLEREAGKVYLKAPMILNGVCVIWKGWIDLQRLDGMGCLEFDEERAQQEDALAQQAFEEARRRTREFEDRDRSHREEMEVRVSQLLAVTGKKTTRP
Summary of the method: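 test system = Cerulean-tagged RUNX1 Runt domain (FRET donor) fusion protein | reagent = Venus-CBFb binding partner, 100 nM | incubation = protein complex preformed 1 h, compound exposure 1 h, room temperature, dark | detection = FRET fluorescence | read-out basis = loss of energy transfer signal | controls = 5 µM unlabeled CBFb as full-inhibition high control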

inhibition, active:
O=C1c2ccccc2C(Nc2ccc3c(c2)OCCO3)N1Cc1ccco1 (stereo not given) 70%
CCCc1cc(=O)oc2c(C)c(O)c(CN3CCCCC3)cc12 84.1%
Cc1cccc(N2C(=O)C3C(c4ccccc4)OC4(C(=O)c5ccccc5C4=O)C3C2=O)c1 (stereo not given) 115%
CC(C)Oc1ccc(/C=C(\NC(=O)/C=C/c2ccco2)C(=O)NCCc2nc3ccccc3[nH]2)cc1 89.5%
COCC(C)OC(=O)c1c(N)n(CCCN2CCOCC2)c2nc3ccccc3nc12 (stereo not given) 67.9%
COc1cccc(C(=O)c2cc3ccc(O)cc3oc2=O)c1 126%
CC(C)(C)OC(=O)c1c(N)n(CCCN2CCCC2=O)c2nc3ccccc3nc12 68.7%
CCCS(=O)(=O)N1CCCC(C(=O)NCc2ccco2)C1 (stereo not given) 71.8%
O=c1[nH]c2ccccc2n2c(-c3ccccc3)nnc12 53%
CCOC(=O)Cc1csc(SCc2cc(=O)oc3cc(O)ccc23)n1 77.8%
CC(C)Cn1c(CCC(=O)O)ccc1-c1cccs1 65.6%
CCOC(=O)c1cc2c(=O)n3ccccc3nc2n(CC(C)C)c1=NC(=O)c1c(-c2c(F)cccc2Cl)noc1C 64.1%
COc1ccc(CNC(=O)c2cc3c(=O)n4ccccc4nc3n(CC3CCCO3)c2=N)cc1 (stereo not given) 85.6%
COC(=O)C1=CN(C)C=C(C(=O)OC)C1c1ccc(Cl)cc1Cl 110%
COCCCNC(=S)NCCNc1nc2cc(C)c(C)cc2cc1C#N 82.7%
N#CC1=C(N)Oc2cc(O)ccc2C1C1CCCCC1 (stereo not given) 50.9%
O=c1cc(CN2CCN(S(=O)(=O)/C=C/c3ccccc3)CC2)c2ccc(O)cc2o1 74.1%
O=c1oc2c(CN3CCCCC3)c(O)ccc2c2c1CCCCC2 72.8%
Cc1cccc(-n2c(N)c(C(=O)N3CCN(C)CC3)sc2=S)c1 55.8%

inhibition, inactive:
Cc1cc(Nc2ccc(Cl)cc2)nc(N2CCOCC2)n1 0.3%
COc1ccc(/C=N/NS(=O)(=O)c2ccc(NC(C)=O)cc2)cc1 0.8%
Cc1ccc2c(CSc3nncs3)cc(=O)oc2c1 3.7%
O=S(=O)(NC(=S)Nc1ccccc1)c1ccc(F)cc1 26.8%
COC(=O)c1cc(NC(=O)c2cc(C(C)(C)C)nn2Cc2cccc(C)c2)ccc1N1CCOCC1 -4%
Fc1cccc(Cl)c1CSc1ccc(-c2ccco2)nn1 40.3%
COc1cccc2c(=O)n(CC(=O)N3CCCCCC3)ccc12 0.5%
CCOc1ccc(C(=O)NCCCN2CCCC2=O)cc1 1%
O=S(=O)(Nc1ccc(OC(F)(F)F)cc1)c1cccc2nonc12 -2.4%
COc1ccc(Br)c2c1C(=O)CC2 -4%
Nc1nc(NCC2CCCO2)nc(Nc2ccccc2F)c1[N+](=O)[O-] (stereo not given) -3.8%
CCOc1ccc2nc(N3CCCN(C(=O)Nc4ccccc4C)CC3)c(C#N)cc2c1 29.2%
COc1ccc(-c2csc3ncnc(Oc4ccc5c(C)cc(=O)oc5c4)c23)cc1 -0.5%
Oc1c(Br)cc(/C=N/NC(=S)NCC2CCCO2)cc1Br (stereo not given) 0.6%
COCCCn1c(CCC(=O)O)ccc1-c1ccc(F)cc1 3.3%
CCc1nc(NCCO)c(C#N)c2c1CCCC2 -0.2%
CSC1=NC2(C)CCCCC2C12C=CC(=O)C=C2 (stereo not given) 2.8%
COC(=O)c1ccc(C(=O)OC)c(NC(=S)N2CCN(c3cc(Cl)ccc3C)CC2)c1 9.1%
O=C(Nc1ccc(S(=O)(=O)Nc2nccs2)cc1)c1cc(-c2ccncc2)nc2ccccc12 -7.7%
CCOc1ccc(-c2nc(N)ncc2-c2ccccc2OC)c(O)c1 -2.9%
Cc1ccsc1/C=N/NC(=O)Cc1cc(=O)[nH][nH]1 -1.1%
COC(=O)Cc1c(C)c2ccc(OCC(=O)NCc3ccc4c(c3)OCO4)cc2oc1=O -2.3%
Cc1cc2nc3c(=O)n(Cc4ccccc4)c(=O)[nH]c3nc2cc1N -281%
O=c1c2cc(-c3ccccc3)sc2nc2n1N=C(c1cccs1)CS2 -2.4%
O=C(CCN1c2ccccc2Sc2ccccc21)Nc1ccccc1 0.8%
COc1cccc2sc(NNC(=O)c3nc4ccccc4s3)nc12 32.7%
CCC(C)(C)NC(=O)C(c1ccc(O)cc1)N(C(=O)Cn1nnc2ccccc21)c1ccc(NC(C)=O)cc1 (stereo not given) 0.4%
CCn1c(=N)c(S(=O)(=O)c2ccc(F)cc2)cc2c(=O)n3ccccc3nc21 10.5%
Cc1ccc(-n2c(N)c(C(=O)N3CCOCC3)sc2=S)c(C)c1 40.6%
CCc1nc2sc3c(Cl)ncnc3c2c2c1CCCC2 -0.7%
CCOC(=O)Cc1csc(NC(=O)COc2ccc3c(C)cc(=O)oc3c2)n1 1.8%
O=C(Nc1cccc2ncccc12)C(Cl)(Cl)Cl -0.7%
CCOC(=O)C1=C(N)N2C(=O)C(C)SC2=C(C(=O)OCC)C1c1cc(OC)c(OC)c(OC)c1 (stereo not given) -5%
COc1ccc2cc1Oc1ccc(cc1)C[C@H]1c3cc(c(OC)cc3CCN1C)Oc1c(O)c(OC)cc3c1[C@H](C2)N(C)CC3 1.7%
CS(=O)(=O)N(CC(O)Cn1c2ccccc2c2ccccc21)c1cccc2ccccc12 (stereo not given) -3.3%
CCN(CC)CCCN=C(N)N 2.2%
CCn1cnc2scc(-c3ccc(C)c(C)c3)c2c1=O 0.4%
Cc1ccc(-n2cc3ccc([N+](=O)[O-])cc3n2)cc1 -12.8%
CCN1CCN(c2nc(Nc3cccc(F)c3)nc(N)c2[N+](=O)[O-])CC1 -0.1%
O=C1c2ccccc2S(=O)(=O)N1CC(O)Cn1c2ccccc2c2ccccc21 (stereo not given) -0.7%
S=C(c1ccc(-c2ccccc2)o1)N1CCCCC1 21%
CCc1ccnc(NS(=O)(=O)c2ccc3c(c2)OCCO3)c1 2.3%
CCCCN1C(=O)/C(=C/C=C2/C=Cc3ccccc3N2CC)SC1=S 27.9%
COc1ccc2oc(=O)c(C(=O)N3CCCC3)cc2c1 2%
O=C1[C@@H]2C(c3cccnc3)=NO[C@@H]2C(=O)N1c1ccc(Cl)cc1Cl 9%
NC(=O)COc1ccc2c3c(c(=O)oc2c1)CCCCC3 1.7%
NCCCCCC(=O)N/N=C/c1ccc2nccnc2c1 0.4%
O=C1CSC(=S)N1/N=C/c1ccc(O)c([N+](=O)[O-])c1 26.4%
Cc1c(CCC(=O)O)c(=O)oc2cc3occ(-c4ccccc4)c3cc12 -3.4%
CCOc1ccccc1C1C(C(=O)OC)=CN(C)C=C1C(=O)OC 9.9%
COc1ccccc1C1CCN(c2ccc([N+](=O)[O-])cn2)CC1 0.4%
COCCNC(=S)N1CCN(C)CC1 0.5%
CCN(CC)CCn1c(N)c(S(=O)(=O)c2ccccc2)c2nc3ccccc3nc21 5.9%
CCCN(c1ccc(C)cc1)c1nc(=O)c2cccnc2s1 0.8%
COc1cccc(Nc2nc(N)c([N+](=O)[O-])c(NCc3ccco3)n2)c1 0.2%
NNC(=O)c1oc2nc(-c3ccccc3)cc(-c3ccco3)c2c1N -57.1%
Cc1ccc(C(=O)Nc2cccc3ncccc23)cc1[N+](=O)[O-] -0.8%
C/C(=N/OC(=O)c1c(-c2c(F)cccc2Cl)noc1C)c1cnccn1 -0.3%
O=C(Nc1nnc(CCN2CCCCC2)s1)c1cccc(Cl)c1 2.2%
O=C(CN1CCN(S(=O)(=O)/C=C/c2ccccc2)CC1)Nc1ccc(N2CCOCC2)cc1 0.6%
CC1=NNC(=O)C1CCC(=O)N/N=C(\C)c1ccc(Cl)cc1 (stereo not given) -1.6%
COc1ccc(N2CCN(C(=O)CSc3nc4cc(OC)c(OC)cc4cc3C#N)CC2)cc1 12.5%
O=C(CSc1ccc(-c2ccco2)nn1)NCc1ccc2c(c1)OCO2 16.4%
COC(=O)C1=C(C)OC(N)=C(C#N)C1c1cc(OC)ccc1OC (stereo not given) -2.5%
CCn1c(NC(=O)c2ccccc2)c(-c2cccs2)c(=O)c2ccccc21 -4.7%
O=C(/C=C/c1ccc2c(c1)OCCO2)c1ccc(O)cc1 -2.3%
OC(c1nc2ccccc2[nH]1)C(O)C(O)C(O)c1nc2ccccc2[nH]1 (stereo not given) -0.4%
COc1ccc2oc(=O)c(C(=O)O)cc2c1 3.3%
O=C(C[n+]1cc(-c2ccc(Cl)c(Cl)c2)n2c1CCC2)c1cccs1 1.5%
Cc1ccc(S(=O)(=O)Nc2ccc3ncccc3c2)cc1 -1.3%
COc1ccc(CCNC(=O)Cn2c(=O)n(CC3CCCO3)c(=O)c3ccccc32)cc1OC (stereo not given) -0.8%
COc1cccc(CC(=O)Nc2ccc(-c3csc(C)n3)cc2)c1 -1.8%
COC(=O)c1ccccc1N=Nc1c(C)[nH][nH]c1=O -3.8%
Cc1cc(C)n(CC(C)NCc2c(C(=O)N3CCOCC3)nc3c(C)cccn23)n1 (stereo not given) 0.6%
CCOC(=O)c1ccc(N=C2SC(C(=O)NC)CC(=O)N2CCc2ccccc2)cc1 (stereo not given) -3%
Cc1ccc(-c2nc3ccccc3[nH]c2=O)cc1 1.4%
